Measurements published in ChEMBL document CHEMBL1143932, “Biochemical and biological properties of 5-bromotubercidin: differential effects on cellular DNA-directed and viral RNA-directed RNA synthesis” (Bioorg Med Chem, 2008).
Activity calls are given as the source filed them. The rule behind the calls is not given here.

What was measured:
L2 = assay: Growth inhibition of mouse L2 cells at 15 uM
Oryctolagus cuniculus [1] = organism: Oryctolagus cuniculus; assay: Activity of rabbit liver adenosine kinase relative to adenosine
Procedure, shortened: (§1)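 Adenosine kinase partially purified from rabbit liver. Assay in 20 mM KPO4 pH 5.8 with 0.7 mM ATP, 0.25 mM phosphoenol pyruvate, 0.5 mM MgCl2, 50 mM KCl, pyruvate kinase and 7–70 µM radioactive nucleoside substrate, at 25 °C. Reaction stopped with 0.25 M perchloric acid. Nucleotides separated by paper electrophoresis at pH 3.5 and counted by scintillation. Km, Ki and relative Vmax (adenosine = 100) derived.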

Oryctolagus cuniculus [2] = organism: Oryctolagus cuniculus; assay: Activity of rabbit liver adenosine kinase
Procedure, shortened: as §1

Structure (SMILES)	Activity (L2)	Activity (Oryctolagus cuniculus [1])	Km (Oryctolagus cuniculus [2]) [µM]	Vmax (Oryctolagus cuniculus [2]) [µM/min]
Nc1ncnc2c1ccn2[C@@H]1O[C@H](CO)[C@@H](O)[C@H]1O	Active	114	9.5	3.57
Nc1ncnc2c1ncn2[C@@H]1O[C@H](CO)[C@@H](O)[C@H]1O			5.5	3.13
